Results: ChEMBL document CHEMBL4138314, “Synthesis and Evaluation of N-Phenyl-3-sulfamoyl-benzamide Derivatives as Capsid Assembly Modulators Inhibiting Hepatitis B Virus (HBV)” (J Med Chem, 2018)
The source made the active and inactive calls. The rule behind the calls is not given here.

Legend:
[1] = Cmax in humanized mouse at 200 mg/kg, sc for 8 days measured on day 8 post last dose by LC-MS/MS analysis; format: ADME, organism-based; parameters: dose 200 mg/kg, route subcutaneous; conditions: in vivo
[2] = Cmax in humanized mouse at 200 mg/kg, sc measured on day 1 post dose by LC-MS/MS analysis; format: ADME, organism-based; parameters: dose 200 mg/kg, route subcutaneous; conditions: in vivo
[3] = Drug uptake in humanized mouse liver at 50 mg/kg, sc after 24 hrs by LC-MS/MS analysis; format: ADME, organism-based; conditions: read-out: Drug uptake
Summary of the method: (§1)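 Uninfected humanized mice given 50 or 200 mg/kg subcutaneously once daily as a methocel suspension for 8 days; liver concentration measured 24 h after dosing.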

[4] = test system: HBV genotype D; test: Antiviral activity against HBV genotype D infected in human HepG2.2.15 cells assessed as inhibition of viral DNA level treated twice for 3 days measured after 6 days by real time PCR; format: functional, organism-based; conditions: Hepatitis B virus
[5] = Drug metabolism in human liver microsomes at 1 uM after 15 mins by LC-MS/MS analysis; format: ADME, microsome; conditions: read-out: Drug metabolism
Summary of the method: (§2)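 Compound incubated 15 min with human or mouse liver microsomes; stability expressed as percent turnover (metabolised) at 15 min.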

[6] = Drug metabolism in mouse liver microsomes at 1 uM after 15 mins by LC-MS/MS analysis; format: ADME, microsome; conditions: read-out: Drug metabolism; summary of the method: as §2
[7] = Clearance in C57BL/6 mouse at 2.5 mg/kg, iv by LC-MS/MS analysis; format: ADME, organism-based; conditions: in vivo
Summary of the method: (§3)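 Single-dose PK in C57BL/6 mice after intravenous or oral dosing, with oral doses of 10 and 50 mg/kg; plasma clearance and volume of distribution taken from the i.v. arm.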

[8] = Half life in C57BL/6 mouse at 10 mg/kg, po by LC-MS/MS analysis; format: ADME, organism-based; conditions: in vivo; summary of the method: as §3
[9] = Half life in C57BL/6 mouse at 50 mg/kg, sc by LC-MS/MS analysis; format: ADME, organism-based; conditions: in vivo
[10] = Tmax in C57BL/6 mouse at 10 mg/kg, po by LC-MS/MS analysis; format: ADME, organism-based; conditions: in vivo
Summary of the method: (§4)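 Single-dose PK in C57BL/6 mice given compound intravenously and orally, with oral doses of 10 and 50 mg/kg. Plasma clearance, volume of distribution and oral bioavailability were derived from the plasma profiles.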

[11] = AUC (0 to last) in C57BL/6 mouse at 50 mg/kg, po by LC-MS/MS analysis; format: ADME, organism-based; parameters: dose 50 mg/kg, route oral, time 0 - last; conditions: in vivo; summary of the method: as §3
[12] = Oral bioavailability in C57BL/6 mouse at 10 mg/kg by LC-MS/MS analysis; format: ADME, organism-based; conditions: in vivo; summary of the method: as §4
[13] = Oral bioavailability in C57BL/6 mouse at 50 mg/kg by LC-MS/MS analysis; format: ADME, organism-based; conditions: in vivo; summary of the method: as §4
[14] = Inhibition of sodium channel (unknown origin); parameters: species or system Homo sapiens
[15] = Inhibition of calcium channel (unknown origin); parameters: species or system Homo sapiens
[16] = target: Voltage-gated inwardly rectifying potassium channel KCNH2 (Homo sapiens, UniProt Q12809); test: Inhibition of human ERG
[17] = target: Cytochrome P450 2C9 (Homo sapiens, UniProt P11712); test: Inhibition of CYP2C9 (unknown origin); format: ADME
[18] = test system: Salmonella typhimurium; test: Genotoxicity in Salmonella typhimurium by Ames test; format: toxicity, organism-based; conditions: salmonella enterica subsp. enterica serovar typhimurium
[19] = test system: MDR1 (P-gp); test: Apparent permeability in pig LLC-PK1 cells expressing human MDR1 from apical to basolateral side in absence of P-gp inhibitor GF-120918; format: ADME, cell-based, Sus scrofa
Summary of the method: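 LLC-PK1-MDR1 monolayers; apical-to-basolateral apparent permeability measured without the P-gp inhibitor GF-120,918, run in parallel with an inhibitor-containing arm to form a +GF/−GF ratio.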

[20] = Unbound fraction in mouse plasma; format: ADME, cell-free
[21] = Drug uptake in C57BL/6 mouse liver at 50 mg/kg, sc after 24 hrs by LC-MS/MS analysis; format: ADME, organism-based; conditions: read-out: Drug uptake
Summary of the method: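 C57BL/6 mice dosed subcutaneously once at 50 mg/kg, given to bypass first-pass metabolism; compound measured in plasma (ng/mL) and liver (ng/g) 24 h after dosing.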

[22] = Cmax in humanized mouse at 50 mg/kg, sc measured on day 1 post dose by LC-MS/MS analysis; format: ADME, organism-based; parameters: dose 50 mg/kg, route subcutaneous; conditions: in vivo
[23] = Tmax in humanized mouse at 50 mg/kg, sc measured on day 1 post dose by LC-MS/MS analysis; format: ADME, organism-based; conditions: in vivo
[24] = Tmax in humanized mouse at 50 mg/kg, sc for 8 days measured on day 8 post last dose by LC-MS/MS analysis; format: ADME, organism-based; conditions: in vivo
[25] = Tmax in humanized mouse at 200 mg/kg, sc for 8 days measured on day 8 post last dose by LC-MS/MS analysis; format: ADME, organism-based; conditions: in vivo
[26] = AUC (0 to 24 hrs) in humanized mouse at 200 mg/kg, sc for 8 days measured on day 8 post last dose by LC-MS/MS analysis; format: ADME, organism-based; parameters: time < 24 hr, dose 200 mg/kg, route subcutaneous; conditions: in vivo
[27] = AUC (0 to infinity) in humanized mouse at 50 mg/kg, sc for 8 days measured on day 8 post last dose by LC-MS/MS analysis; format: ADME, organism-based; parameters: dose 50 mg/kg, time infinity, route subcutaneous; conditions: in vivo
[28] = AUC (0 to infinity) in humanized mouse at 200 mg/kg, sc for 8 days measured on day 8 post last dose by LC-MS/MS analysis; format: ADME, organism-based; parameters: dose 200 mg/kg, route subcutaneous, time infinity; conditions: in vivo
[29] = Half life in humanized mouse at 50 mg/kg, sc for 8 days measured on day 8 post last dose by LC-MS/MS analysis; format: ADME, organism-based; conditions: in vivo
[30] = Drug uptake in humanized mouse liver at 200 mg/kg, sc after 24 hrs by LC-MS/MS analysis; format: ADME, organism-based; conditions: read-out: Drug uptake; summary of the method: as §1
[31] = test system: HBV genotype D; test: Antiviral activity against HBV genotype D infected in primary human hepatocytes assessed as inhibition of viral DNA level by qPCR analysis; format: functional, organism-based; conditions: Hepatitis B virus
Summary of the method: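 Primary human hepatocytes isolated from naive chimeric mice with humanized liver and infected with HBV genotype D; HBV DNA in culture supernatant quantified by qPCR to derive EC50.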

[32] = test system: Mus musculus; test: Hepatotoxicity in chimeric mouse with humanized liver infected with HBV genotype D assessed as decrease in human albumin level in mouse serum at 200 mg/kg, sc qd for 28 days; format: toxicity, organism-based; conditions: in vivo, 672 h
Summary of the method: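 Cytotoxicity to human hepatocytes was judged in HBV genotype D-infected chimeric mice (≥70% human hepatocyte replacement) by tracking serum human albumin over time. Dosing was once daily for 28 days at 200 mg/kg s.c., with oral saline and oral entecavir 0.03 mg/kg as controls.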

[33] = test system: HBV genotype D; test: Antiviral activity against HBV genotype D infected in chimeric mouse with humanized liver assessed as log reduction in viral DNA level in serum at 200 mg/kg, sc qd for 28 days by RT-PCR method; format: functional, hepatitis B virus genotype D
Summary of the method: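 HBV genotype D-infected chimeric mice with humanized liver (human hepatocyte replacement index ≥70%, judged by serum human albumin). Dosing was once daily for 28 days: test article 200 mg/kg s.c., entecavir 0.03 mg/kg oral as positive control, and oral saline as negative control. The read-out was serum HBV DNA (copies/mL), given as mean log change from baseline at day 29.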

[34] = test system: HBV genotype D; test: Antiviral activity against HBV genotype D infected in chimeric mouse with humanized liver assessed as reduction in HBeAg level at 200 mg/kg, sc qd for 28 days; format: functional, organism-based; conditions: hepatitis B virus genotype D
Summary of the method: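 HBV genotype D-infected humanized-liver chimeric mice (≥70% human hepatocyte replacement) were dosed once daily for 28 days at 200 mg/kg s.c., with oral saline and oral entecavir 0.03 mg/kg as controls. Serum HBeAg and HBsAg were followed over the study.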

[35] = Drug metabolism in human primary hepatocytes assessed as cleavage of N-phenylamide; format: ADME, cell-based, Hepatocyte
Summary of the method: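 Compound incubated with primary hepatocytes and checked for cleavage of the N-phenylamide bond.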

Voltage-gated inwardly rectifying potassium channel KCNH2, sequence (Q12809 whole entry): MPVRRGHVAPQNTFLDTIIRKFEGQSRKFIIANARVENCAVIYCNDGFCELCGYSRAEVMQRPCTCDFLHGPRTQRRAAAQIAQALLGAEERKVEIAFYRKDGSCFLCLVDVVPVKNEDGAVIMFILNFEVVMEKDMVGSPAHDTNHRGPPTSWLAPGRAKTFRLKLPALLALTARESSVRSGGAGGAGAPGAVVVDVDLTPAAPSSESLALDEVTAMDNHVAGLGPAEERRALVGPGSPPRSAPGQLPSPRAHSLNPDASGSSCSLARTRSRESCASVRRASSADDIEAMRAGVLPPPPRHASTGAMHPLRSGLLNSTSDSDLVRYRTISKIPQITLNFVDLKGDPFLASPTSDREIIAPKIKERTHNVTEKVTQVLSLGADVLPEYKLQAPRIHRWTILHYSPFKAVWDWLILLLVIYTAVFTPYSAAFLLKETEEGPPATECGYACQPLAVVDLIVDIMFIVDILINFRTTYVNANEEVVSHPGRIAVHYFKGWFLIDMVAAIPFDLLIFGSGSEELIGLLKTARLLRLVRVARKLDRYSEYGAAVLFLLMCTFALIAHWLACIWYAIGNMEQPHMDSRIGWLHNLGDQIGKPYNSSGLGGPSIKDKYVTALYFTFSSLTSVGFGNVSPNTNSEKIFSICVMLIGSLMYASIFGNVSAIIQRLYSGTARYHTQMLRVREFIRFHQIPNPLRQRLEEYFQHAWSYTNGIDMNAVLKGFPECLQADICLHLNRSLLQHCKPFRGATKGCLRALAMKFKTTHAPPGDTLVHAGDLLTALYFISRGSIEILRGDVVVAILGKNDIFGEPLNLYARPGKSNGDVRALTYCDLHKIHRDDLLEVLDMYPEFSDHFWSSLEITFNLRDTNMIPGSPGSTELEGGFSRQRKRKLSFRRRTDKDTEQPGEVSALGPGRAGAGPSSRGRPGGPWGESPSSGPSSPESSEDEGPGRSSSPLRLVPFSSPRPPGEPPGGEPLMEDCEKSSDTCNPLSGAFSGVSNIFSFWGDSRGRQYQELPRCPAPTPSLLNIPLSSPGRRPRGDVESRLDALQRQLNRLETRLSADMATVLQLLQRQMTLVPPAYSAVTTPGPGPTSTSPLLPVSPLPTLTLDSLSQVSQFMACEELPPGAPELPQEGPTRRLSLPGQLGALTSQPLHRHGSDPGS
Cytochrome P450 2C9, sequence (P11712 whole entry): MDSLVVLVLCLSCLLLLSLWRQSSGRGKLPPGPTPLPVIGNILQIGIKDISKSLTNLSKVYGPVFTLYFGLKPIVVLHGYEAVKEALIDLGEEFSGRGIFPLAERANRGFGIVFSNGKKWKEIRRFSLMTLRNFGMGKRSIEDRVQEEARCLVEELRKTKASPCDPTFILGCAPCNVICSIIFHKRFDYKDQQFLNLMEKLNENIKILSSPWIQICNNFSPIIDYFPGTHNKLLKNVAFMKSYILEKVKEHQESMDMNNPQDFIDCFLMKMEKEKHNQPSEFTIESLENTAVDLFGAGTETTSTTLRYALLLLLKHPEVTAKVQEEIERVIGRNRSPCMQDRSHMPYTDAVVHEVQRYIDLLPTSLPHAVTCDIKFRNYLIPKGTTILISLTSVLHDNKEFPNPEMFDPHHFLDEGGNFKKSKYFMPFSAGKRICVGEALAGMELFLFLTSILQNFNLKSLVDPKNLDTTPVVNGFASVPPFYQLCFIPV

Q: Which Cmax [1] does the source give for `Cc1cc(NC(=O)c2cccc(S(=O)(=O)N[C@H]3CCOC3)c2)ccc1F` here?
A: 7700 ng/mL

Q: What about the Cmax [2] of the same compound?
A: 2110 ng/mL

Q: What about the concentration at 24 h [3] of the same compound?
A: 570 ng/g

Q: And the EC50 [4]?
A: 0.12 µM

Q: What about the metabolised at 0.25 h, 1 µM [5] of the same compound?
A: 26%

Q: And the metabolised at 0.25 h, 1 µM [6]?
A: 51%

Q: What about the clearance [7] of the same compound?
A: 34 mL/min/kg

Q: And the half-life [8]?
A: 1.1 h

Q: And the half-life [9]?
A: 5.3 h

Q: What about the Tmax [10] of the same compound?
A: 0.5 h

Q: What about the AUC(0-t) [11] of the same compound?
A: 16400 ng·h/mL

Q: And the bioavailability [12]?
A: 40%

Q: What about the bioavailability [13] of the same compound?
A: 66%

Q: What about the IC50 [14] of the same compound?
A: > 10 µM

Q: And the IC50 [15]?
A: > 10 µM

Q: And the IC50 [16]?
A: > 10 µM

Q: And the IC50 [17]?
A: > 10 µM

Q: And the Activity [18]?
A: Non-Toxic

Q: And the Papp A→B [19]?
A: 7.3 ×10⁻⁶ cm/s

Q: And the fraction unbound [20]?
A: 0.126

Q: And the concentration at 24 h [21]?
A: 1300 ng/g

Q: And the Cmax [22]?
A: 2190 ng/mL

Q: What about the Tmax [23] of the same compound?
A: 1 h

Q: What about the Tmax [24] of the same compound?
A: 0.8 h

Q: What about the Tmax [25] of the same compound?
A: 1 h

Q: What about the AUC at 24 h [26] of the same compound?
A: 86900 ng·h/mL

Q: What about the AUC(0-inf) [27] of the same compound?
A: 20700 ng·h/mL

Q: And the AUC(0-inf) [28]?
A: 119000 ng·h/mL

Q: And the half-life [29]?
A: 6.2 h

Q: And the concentration at 24 h [30]?
A: 4880 ng/g

Q: What about the EC50 [31] of the same compound?
A: 0.2 µM

Q: And the Activity [32]?
A: Non-Toxic

Q: And the “log(activity)” value [33]?
A: 2.77

Q: What about the Activity [34] of the same compound?
A: inactive

Q: And the Drug metabolism [35]?
A: Metabolite_Notdetected
